Active and inactive are the calls of the source. No cut-off for these calls is given here.
Legend:
[1] = system: Huh-7; assay: Induction of autophagy in human Huh-7 cells assessed as reduction in cathepsin D activity at 0.2 uM in presence of 3-MA; type: functional, cell-based
[2] = system: RAC-gamma serine/threonine-protein kinase (Homo sapiens), Q9Y243 [S472D]; assay: Inhibition of full length human Akt3 S472D mutant assessed as remaining activity at 1 uM using GRPRTSSFAEGKK as substrate incubated for 40 mins by scintillation counting method relative to control
Procedure, shortened: (§1)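 Eurofins KinaseProfiler kinase assay on human Akt1, Akt2 and Akt3. Compounds were tested at 1 µM. Residual kinase activity is reported as % of control.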

[3] = system: Huh-7; assay: Antitumour activity against human Huh-7 cells xenografted in nude mouse assessed as decrease in phosphorylation of AKT at 20 to 50 mg/kg, ip up to 15 days by immunohistochemical analysis; type: functional, organism-based; conditions: dose 20-50 mg/kg, time day <=15
Procedure, shortened: (§2)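 Tumors came from Huh-7 xenografted nude mice dosed intraperitoneally at 25 or 50 mg/Kg for 15 days. For IHC, sections underwent microwave antigen retrieval (EDTA pH 8.0 or citrate pH 6.0), then primary antibody at 37 °C for 30-40 min. HRP polymer/secondary was applied for 30 min, with DAB development and control IgG.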

[4] = system: Huh-7; assay: Induction of autophagosome in human Huh-7 harboring GFP-LC3 cells at 0.2 uM in presence of 3-MA by fluorescence microscopic analysis; type: functional, cell-based
[5] = system: RAC-beta serine/threonine-protein kinase (Homo sapiens), P31751 [S474D]; assay: Inhibition of full length human Akt2 S474D mutant assessed as remaining activity at 1 uM using GRPRTSSFAEGKK as substrate incubated for 40 mins by scintillation counting method relative to control; procedure, shortened: as §1
[6] = system: HepG2; assay: Cytotoxicity against human HepG2 cells assessed as reduction in cell viability by MTT assay; type: functional, cell-based
Procedure, shortened: (§3)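 Hepatoma cells were grown in DMEM with 10% FBS and streptomycin, then treated with compounds. Viability was read by MTT.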

[7] = system: Huh-7; assay: Induction of apoptosis in human Huh-7 cells assessed as reduction in Bcl-2 expression at 0.1 to 0.2 uM Western blot analysis; type: functional, cell-based; conditions: dose 0.1-0.2 µM
Procedure, shortened: (§4)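 Huh-7 cells were treated with or without compound. Total protein extracts were separated by SDS-PAGE and transferred to PVDF. Membranes were probed with primary antibodies, then HRP-conjugated secondary antibody (1:10,000), and detected by enhanced chemiluminescence.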

[8] = system: Huh-7; assay: Antitumour activity against human Huh-7 cells xenografted in nude mouse assessed as reduction in tumour volume at […], ip up to 15 days; type: functional, organism-based; conditions: time day <=15
Procedure, shortened: (§5)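 Nude mice bearing subcutaneous Huh-7 xenografts received 25 or 50 mg/Kg compound intraperitoneally. Tumor volume was followed from day 1 to day 15, with excised tumors weighed at the end. Body weight was also monitored.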

[9] = system: Huh-7; assay: Induction of autophagy in human Huh-7 cells harboring mCherry-GFP-LC assessed as increase in autophagosome puncta formation at 0.2 uM by fluorescence assay; type: functional, cell-based
[10] = species on record: Homo sapiens; assay: Inhibition of full length human Akt1 […] mutant assessed as remaining activity at 1 uM using GRPRTSSFAEGKK as substrate incubated for 40 mins by scintillation counting method relative to control; procedure, shortened: as §1
[11] = system: Huh-7; assay: Induction of apoptosis in human Huh-7 cells assessed as late apoptotic cells at 0.2 uM by Annexin V/propidium iodide staining based flow cytometric analysis (reference value: 3.15%); type: functional
[12] = system: Huh-7; assay: Antitumour activity against human Huh-7 cells xenografted in nude mouse assessed as increase in LC3-2 at 20 to 50 mg/kg, ip up to 15 days by immunohistochemical analysis; type: functional, organism-based; conditions: dose 20-50 mg/kg, time day <=15; procedure, shortened: as §2
[13] = system: Huh-7; assay: Cytotoxicity against human Huh-7 cells assessed as reduction in cell viability by MTT assay; type: functional, cell-based; procedure, shortened: as §3
[14] = Effect on total GDK3beta protein level in human Huh-7 cells at 0.1 to 0.2 uM by Western blot analysis; type: ADME, cell-based; conditions: huh-7, 0.2 µM, dose 0.1-0.2 µM; procedure, shortened: as §4
[15] = system: Huh-7; assay: Induction of autophagy in human Huh-7 cells assessed as reduction in cathepsin D activity at 0.2 uM in presence of Baf-A1; type: functional, cell-based
[16] = system: Huh-7; assay: Induction of apoptosis in human Huh-7 cells assessed as necrotic cells at 0.1 uM by Annexin V/propidium iodide staining based flow cytometric analysis (reference value: 0.59%); type: functional
[17] = system: Huh-7; assay: Antitumour activity against human Huh-7 cells xenografted in nude mouse assessed as reduction in tumour growth at […], ip up to 15 days; type: functional, organism-based; conditions: time day <=15; procedure, shortened: as §5
[18] = system: Huh-7; assay: Induction of apoptosis in human Huh-7 cells assessed as viable cells at 0.1 uM by Annexin V/propidium iodide staining based flow cytometric analysis (reference value: 94.83%); type: functional; conditions: read-out: Activity
[19] = molecular target: cAMP-dependent protein kinase catalytic subunit alpha (Homo sapiens) (UniProt P17612); assay: Inhibition of full length human PKAcalpha assessed as remaining activity at 1 uM using LRRASLG as substrate incubated for 40 mins by scintillation counting method relative to control
Procedure, shortened: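 Run as an outsourced KinaseProfiler service, with human PKA and Akt1, Akt2 and Akt3 in the same panel. Each compound was tested at a single 1 µM concentration, and the result is reported as kinase activity remaining, as a percentage of control.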

[20] = system: Huh-7; assay: Induction of apoptosis in human Huh-7 cells by Annexin V/propidium iodide staining based flow cytometric analysis; type: functional, cell-based; conditions: dose 0.1-0.2 µM
[21] = system: Huh-7; assay: Induction of apoptosis in human Huh-7 cells assessed as upregulation of cytochromeC protein expression at 0.1 to 0.2 uM by Western blot analysis; type: functional, cell-based; conditions: dose 0.1-0.2 µM; procedure, shortened: as §4
[22] = system: Huh-7; assay: Induction of autophagosome in human Huh-7 harboring GFP-LC3 cells at 0.2 uM in presence of Baf-A1 by fluorescence microscopic analysis; type: functional, cell-based
[23] = system: Huh-7; assay: Induction of apoptosis in human Huh-7 cells assessed as necrotic cells at 0.2 uM by Annexin V/propidium iodide staining based flow cytometric analysis (reference value: 0.59%); type: functional
[24] = system: Hep 3B2; assay: Cytotoxicity against human Hep3B cells assessed as reduction in cell viability by MTT assay; type: functional, cell-based; procedure, shortened: as §3
[25] = system: Huh-7; assay: Induction of apoptosis in human Huh-7 cells assessed as early apoptotic cells at 0.1 uM by Annexin V/propidium iodide staining based flow cytometric analysis (reference value: 1.43%); type: functional
[26] = Effect on total AKT protein level in human Huh-7 cells at 0.1 to 0.2 uM by Western blot analysis; type: ADME, cell-based; conditions: huh-7, 0.2 µM, dose 0.1-0.2 µM; procedure, shortened: as §4
[27] = system: Huh-7; assay: Antitumour activity against human Huh-7 cells xenografted in nude mouse assessed as increase in apoptotic cells at […], ip up to 15 days by TUNEL assay; type: functional, organism-based; conditions: time day <=15
Procedure, shortened: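 Tumor sections came from Huh-7 xenografted nude mice given 25 or 50 mg/Kg intraperitoneally over 15 days. Apoptotic cells were detected by TUNEL staining.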

[28] = molecular target: Glycogen synthase kinase-3 beta (Homo sapiens) (UniProt P49841); assay: Inhibition of GSK3beta phosphorylation at […] residue in human Huh-7 cells at 0.1 to 0.2 uM by Western blot analysis; type: cell-based; conditions: dose 0.1-0.2 µM; procedure, shortened: as §4
[29] = system: Huh-7; assay: Induction of autophagy in human Huh-7 cells assessed as reduction in cathepsin B activity at 0.2 uM in presence of Baf-A1; type: functional, cell-based
[30] = system: Huh-7; assay: Induction of autophagy in human Huh-7 cells assessed as increase in LC3-2 protein expression at 0.1 to 0.2 uM by Western blot analysis; type: functional, cell-based; conditions: dose 0.1-0.2 µM; procedure, shortened: as §4

Sequence of RAC-beta serine/threonine-protein kinase (Homo sapiens), P31751 [S474D] (P31751 whole entry S474D): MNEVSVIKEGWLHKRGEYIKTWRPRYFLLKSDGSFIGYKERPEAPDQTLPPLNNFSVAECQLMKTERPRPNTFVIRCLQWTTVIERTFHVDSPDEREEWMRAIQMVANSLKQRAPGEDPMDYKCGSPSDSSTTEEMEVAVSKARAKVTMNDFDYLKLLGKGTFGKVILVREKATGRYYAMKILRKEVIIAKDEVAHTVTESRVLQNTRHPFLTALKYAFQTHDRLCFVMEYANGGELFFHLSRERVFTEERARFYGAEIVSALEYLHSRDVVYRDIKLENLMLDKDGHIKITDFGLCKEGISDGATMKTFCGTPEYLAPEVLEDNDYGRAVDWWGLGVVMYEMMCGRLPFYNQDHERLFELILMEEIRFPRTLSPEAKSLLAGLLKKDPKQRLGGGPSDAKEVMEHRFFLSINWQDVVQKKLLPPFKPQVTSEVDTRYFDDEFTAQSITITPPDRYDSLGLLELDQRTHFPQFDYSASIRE
Sequence of RAC-gamma serine/threonine-protein kinase (Homo sapiens), Q9Y243 [S472D] (Q9Y243 whole entry S472D): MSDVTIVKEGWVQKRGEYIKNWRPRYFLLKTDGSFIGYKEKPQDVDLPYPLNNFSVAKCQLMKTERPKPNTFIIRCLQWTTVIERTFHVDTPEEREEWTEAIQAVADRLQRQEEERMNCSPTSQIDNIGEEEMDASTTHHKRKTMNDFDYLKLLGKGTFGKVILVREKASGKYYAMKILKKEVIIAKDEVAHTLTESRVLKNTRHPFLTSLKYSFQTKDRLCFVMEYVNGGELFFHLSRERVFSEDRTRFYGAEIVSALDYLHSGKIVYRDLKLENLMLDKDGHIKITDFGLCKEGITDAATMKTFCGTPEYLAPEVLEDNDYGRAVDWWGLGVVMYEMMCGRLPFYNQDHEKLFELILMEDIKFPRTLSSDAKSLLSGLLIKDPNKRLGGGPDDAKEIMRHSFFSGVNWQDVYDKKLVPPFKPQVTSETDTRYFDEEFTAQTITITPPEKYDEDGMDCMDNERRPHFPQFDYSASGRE
Sequence of Glycogen synthase kinase-3 beta (Homo sapiens) (P49841 whole entry, looked up): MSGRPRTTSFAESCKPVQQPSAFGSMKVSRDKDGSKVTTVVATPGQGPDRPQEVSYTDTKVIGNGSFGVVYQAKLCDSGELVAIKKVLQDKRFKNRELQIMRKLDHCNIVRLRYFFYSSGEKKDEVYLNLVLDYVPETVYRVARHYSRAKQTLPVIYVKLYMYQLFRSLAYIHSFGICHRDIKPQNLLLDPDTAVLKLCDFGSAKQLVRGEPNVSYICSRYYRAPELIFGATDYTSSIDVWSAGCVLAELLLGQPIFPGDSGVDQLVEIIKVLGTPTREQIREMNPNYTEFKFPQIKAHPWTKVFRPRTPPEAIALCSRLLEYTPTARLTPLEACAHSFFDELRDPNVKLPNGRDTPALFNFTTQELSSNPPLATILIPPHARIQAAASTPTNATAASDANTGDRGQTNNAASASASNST

For `O=C(C(CNC1CCCC1)c1ccc(Cl)cc1)N1CCN(c2ncnc3sc4c(c23)CCC4)CC1` (stereo not given), the Activity [1] was “inactive”, the Activity [2] was 22% and the Activity [3] was “Active”. The Activity [4] was “inactive”, the Activity [5] was 63% and the IC50 [6] was 0.183 µM. For the same molecule, the Activity [7] was “Active”, the Activity [8] was “Active” and the Activity [9] was “Active”. The Activity [10] was 1%, the Activity [11] was 9.13% and the Activity [12] was “Active”. For the same molecule, the IC50 [13] was 0.076 µM, the Activity [14] was “Non-Toxic” and the Activity [15] was “Active”. The Activity [16] was 2.69%, the Activity [17] was “Active” and the viability at 0.1 µM [18] was 84.2%. For the same molecule, the Activity [19] was 35%, the Activity [20] was “Dose-dependent effect” and the Activity [21] was “Active”. For the same molecule, the Activity [22] was “Active”, the Activity [23] was 2.99% and the IC50 [24] was 0.131 µM. For the same molecule, the Activity [25] was 5.15%, the Activity [26] was “Non-Toxic” and the Activity [27] was “Active”. The inhibition [28] was “Active”, the Activity [29] was “Active” and the Activity [30] was “Active”.

— ChEMBL document CHEMBL4680191, “Discovery of novel akt1 inhibitor induces autophagy associated death in hepatocellular carcinoma cells” (Eur J Med Chem, 2020)
